{"data": "Published values from different studies", "cell line": "MDA-MB-468", "effect on": "cell growth or viability", "note": "Lines come from different studies, so protocols differ."}
{"Compound": "COc1cccc2c1C(=O)c1c(O)c3c(c(O)c1C2=O)C[C@@](O)(C(=O)CO)C[C@@H]3O[C@H]1C[C@H](N)[C@H](O)[C@H](C)O1", "technique": "resazurin", "time": "72 h", "IC50": "0.1 µM"}
{"Compound": "CC(=O)Nc1nc(C)c(-c2csc(Nc3ccccc3)n2)s1", "technique": "MTT", "time": "72 h", "IC50": "11.1 µM"}
{"Compound": "Cc1c2cccc(Sc3ccccc3)c2c2c3c(cccc13)[S+](c1ccccc1)C2 (centres unmarked)", "technique": "MTT", "IC50": "0.71 µM"}
{"Compound": "O=C(CSc1nc2ccc(N=Cc3ccc(Sc4nnnn4-c4ccccc4)o3)cc2s1)N1CCOCC1", "technique": "MTT", "time": "72 h", "IC50": "20.4 µM"}
{"Compound": "CN(N=O)c1ccc(C=Cc2ccnc3ccccc23)cc1", "technique": "MTT", "IC50": "3.5 µM"}
{"Compound": "O=S(=O)(NN=Cc1cn(CCN2CCOCC2)c2ccccc12)c1ccc(F)cc1", "technique": "MTT", "time": "48 h", "IC50": "15 µM"}
{"Compound": "CCc1ccc(N2NC(=O)/C(=C/c3ccc(-c4ccc(S(=O)(=O)Nc5nccs5)cc4)o3)C2=O)cc1", "technique": "MTT", "time": "48 h", "IC50": "44 µM"}
{"Compound": "COc1cccc2c1C(=O)c1c(O)c3c(c(O)c1C2=O)C[C@@](O)(C(=O)CO)C[C@@H]3O[C@H]1C[C@H](N)[C@H](O)[C@H](C)O1", "technique": "MTT", "time": "48 h", "IC50": "0.08 µM"}
{"Compound": "N=C(N)c1ccc(-c2ccc(-c3ccccc3)o2)cc1", "technique": "MTT", "IC50": "0.66 µM"}
{"Compound": "O=S(=O)(NN=Cc1cn(CCN2CCOCC2)c2ccccc12)c1ccc(Cl)cc1", "technique": "MTT", "time": "48 h", "IC50": "8.2 µM"}
{"Compound": "Nc1nc(Nc2ccc(S(N)(=O)=O)cc2)sc1C(=O)c1cccc(F)c1", "technique": "MTT", "time": "72 h", "IC50": "0.85 µM"}
{"Compound": "COc1ccc(Br)cc1/C=C/C(=O)c1ccc(NC(C)=O)cc1", "technique": "MTT", "time": "72 h", "IC50": "1.8 µM"}
{"Compound": "O=S(=O)(Cc1ccccc1)NN=Cc1cn(CCN2CCOCC2)c2ccccc12", "technique": "MTT", "time": "48 h", "IC50": "50.6 µM"}
{"Compound": "COc1ccc(/C=C/C(=O)c2cc(Br)ccc(=O)c2O)cc1", "technique": "MTT", "time": "72 h", "IC50": "6.6 µM"}
{"Compound": "COc1cc2cc(OC)c3cc4c(cc3c2c(OC)c1OC)OCO4", "technique": "MTT", "IC50": "21 µM"}
{"Compound": "COc1cc(/C=C2\\SC(=O)NC2=O)ccc1OCc1ccc(Cl)cc1Cl", "technique": "MTT", "time": "48 h", "IC50": "32.5 µM"}
{"Compound": "c1ccc2c(c1)Cc1c(Cc3csc4ccccc34)ccc3cccc-2c13", "technique": "MTT", "IC50": "157 µM"}
{"Compound": "Cc1ccc(S(=O)(=O)NN=Cc2cn(CCN3CCOCC3)c3ccccc23)cc1", "technique": "MTT", "time": "48 h", "IC50": "40.8 µM"}
{"Compound": "Nc1ccc2cc3[nH]c4cc(N)ccc4c3nc2c1", "technique": "MTT", "IC50": "0.11 µM"}
{"Compound": "O=S(=O)(NN=Cc1cn(CCN2CCOCC2)c2ccccc12)c1ccccc1", "technique": "MTT", "time": "48 h", "IC50": "47 µM"}
